From article PMC4805780 (International Journal for Parasitology: Drugs and Drug …, 2016)
“Also recorded” adds a separate entry of the source. Like-named read-outs stand apart in the source and are kept apart here.

Tests used:
[1] = molecular target: T1, HcPMT1 (Haemonchus contortus, UniProt A0A2Z1FIB9); assay: Methyltransferase HT activity kit assay, HcPMT1 as sole enzyme; assay type: biochemical
T1 sequence (A0A2Z1FIB9 1-349): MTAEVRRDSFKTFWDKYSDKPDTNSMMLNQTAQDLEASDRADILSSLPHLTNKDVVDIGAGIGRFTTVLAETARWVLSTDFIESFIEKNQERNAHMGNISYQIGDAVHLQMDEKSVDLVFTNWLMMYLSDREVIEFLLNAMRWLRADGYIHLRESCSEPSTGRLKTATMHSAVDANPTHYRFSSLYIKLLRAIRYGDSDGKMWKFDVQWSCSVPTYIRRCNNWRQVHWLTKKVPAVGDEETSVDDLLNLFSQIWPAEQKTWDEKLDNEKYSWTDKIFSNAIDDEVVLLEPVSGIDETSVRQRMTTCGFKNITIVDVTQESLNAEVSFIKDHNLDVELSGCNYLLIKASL

[2] = molecular target: T2, HcPMT1 + HcPMT2 combination (Haemonchus contortus, UniProt A0A2Z1FIB9+U5HK48); assay: Methyltransferase HT activity kit assay, HcPMT1 + HcPMT2 combination; assay type: biochemical; settings: for IC50: read-out: HcPMT1 + HcPMT2 Activity inhibition IC50, 11 μg/ml each enzyme, 95 μM SAM, 160 μM phosphoethanolamine
T2 sequence (A0A2Z1FIB9 1-349): T1 sequence (A0A2Z1FIB9 1-349)
T2 sequence (U5HK48 3-433): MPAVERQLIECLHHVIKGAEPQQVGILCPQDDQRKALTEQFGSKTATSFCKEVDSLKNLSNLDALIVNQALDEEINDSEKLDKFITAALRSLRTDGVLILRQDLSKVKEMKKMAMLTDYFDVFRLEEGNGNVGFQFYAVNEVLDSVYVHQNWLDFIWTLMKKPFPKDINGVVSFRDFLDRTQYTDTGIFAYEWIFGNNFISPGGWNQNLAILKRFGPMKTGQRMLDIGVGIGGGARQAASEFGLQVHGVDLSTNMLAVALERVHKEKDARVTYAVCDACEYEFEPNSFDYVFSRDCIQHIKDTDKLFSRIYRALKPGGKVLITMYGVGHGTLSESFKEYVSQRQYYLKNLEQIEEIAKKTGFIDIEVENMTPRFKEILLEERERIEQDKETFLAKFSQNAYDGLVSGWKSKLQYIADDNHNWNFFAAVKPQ
Method in brief: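 His-tagged recombinant HcPMT1 and HcPMT2 from E. coli BL21-CodonPlus-DE3-RIL, Ni-affinity purified, dialysed in 5 mM Hepes-KOH pH 7.8 with 0.5 mM DTT. Fluorescent SAM-dependent methyltransferase kit, 11 µg/ml each enzyme, 95 µM SAM, 160 µM phosphoethanolamine. Rising test compound from DMSO stock; DMSO-only reactions as uninhibited. Triplicate, 24 °C, 45 min shaking, then kit positive-control mix 10 min. Isopropanol stop; fluorescence 380ex/520em. % inhibition against uninhibited mean RFU; IC50 by nonlinear regression.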

[3] = tested on: H. contortus third-stage (L3) larvae; assay: Anthelmintic effect on motility of third-stage larvae in culture; design: species or system Haemonchus contortus; settings: for anthelmintic effect against larvae: data not shown
Method in brief: (§1)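 Adult females freshly taken from goat abomasum, or L3 larvae Baermann-extracted from 10-day, 21 °C faecal cultures; both PCR-confirmed as H. contortus. 100 worms per dish, in triplicate, in 20 ml RPMI-1640 with 2% glucose and antibiotics, pH 6.8. Rising test-compound concentrations, with DMSO and untreated controls; 37 °C, 5% CO2, 36 h. Worms light-stimulated 5 min at 37 °C. 50 scored per dish as very motile, sluggish or immotile. IC50 from % non-motile by nonlinear regression.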

[4] = tested on: adult H. contortus female worms; assay: Anthelmintic effect on motility of adult female worms in culture; design: species or system Haemonchus contortus; settings: for anthelmintic effect against adult worms: all concentrations up to a maximum of 80 μM
Method in brief: as §1

[5] = tested on: P. falciparum PMT; settings: previous studies ref Bobenchik et al., 2013; cited from earlier work
[6] = tested on: P. falciparum; settings: ref Bobenchik et al., 2013; cited from earlier work
[7] = tested on: MonoMac6 cells; assay: WST-1 cytotoxicity assay in mammalian cells; assay type: cell-based, human; settings: read-out: cytotoxic IC50; mammalian monocytic cells, 48 h
Method in brief: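 MonoMac6 cells seeded at 10⁴/well in phenol-red-free RPMI-1640 with 10% FCS, 2.05 mM L-glutamine, nonessential amino acids, OPI supplement and 1% penicillin-streptomycin. Test compound at rising concentrations in triplicate, with DMSO-only controls; 48 h, 37 °C, 5% CO2. WST-1 added, 1 h at 37 °C. Supernatant transferred and formazan read as absorbance at 420 nm.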

[8] = all concentrations up to a maximum of 80 μM

Question: With `S=C(CSc1ccccc1)Nc1cccc2ccccc12` [NSC-158011, N-naphthalen-1-yl-2-phenylsulfanylethanethioamid] as the compound, how does the “inhibitory effect against the activity of HcPMT1 as the sole enzyme” value [1] read?
Answer: did not have any significant inhibitory effect; also recorded: had no inhibitory effect

Question: What about the inhibition at 15 µM ([2]; read-out: maximum inhibition of combined activity of HcPMT1 and HcPMT2) of the same compound?
Answer: 12%

Question: And the “anthelmintic effect against larvae” value [3, 8]?
Answer: did not show any anthelmintic effect

Question: What about the “anthelmintic effect against adult worms” value ([4]; data not shown) of the same compound?
Answer: did not show any anthelmintic effect

Question: What about the “inhibitory effect against catalytic activity of P. falciparum PMT” value [5] of the same compound?
Answer: significant inhibitory effect

Question: What about the “antiparasitic activity against P. falciparum” value [6] of the same compound?
Answer: significant antiparasitic activity

Question: Which “inhibitory effect against the activity of HcPMT1 as the sole enzyme” value [1] does the source give for `CC(=NNC(=[Se])N1CC2CCC(CC2)C1)c1ccccn1` [NSC-323241, 3-Azabicyclo[3.2.2]nonane-3-carboselenoic acid, [1-(2-pyridinyl)ethylidene]hydrazide] here?
Answer: did not have any significant inhibitory effect; also recorded: had no inhibitory effect

Question: And the inhibition at 12 µM ([2]; read-out: maximum inhibition rate of combined activity of HcPMT1 and HcPMT2)?
Answer: 21%

Question: And the “anthelmintic effect against larvae” value [3, 8]?
Answer: did not show any anthelmintic effect

Question: What about the “anthelmintic effect against adult worms” value ([4]; data not shown) of the same compound?
Answer: did not show any anthelmintic effect

Question: What about the “inhibitory effect against catalytic activity of P. falciparum PMT” value [5] of the same compound?
Answer: significant inhibitory effect

Question: What about the “antiparasitic activity against P. falciparum” value [6] of the same compound?
Answer: significant antiparasitic activity

Question: Which IC50 [1] does the source give for `O=C1C=C(NCCc2cc(Br)c(O)c(Br)c2)C(=O)c2ncccc21` [NSC-668394, 5,8-Quinolinedione, 7-[[2-(3,5-dibromo-4-hydroxyphenyl)ethyl]amino]-] here?
Answer: 5.9 ± 0.9 µM

Question: And the “concentration with highest inhibitory effect on HcPMT1 and HcPMT2 activity” value [2]?
Answer: 5 µM

Question: What about the IC50 [2] of the same compound?
Answer: 2.8 ± 0.6 µM

Question: What about the “anthelmintic effect against larvae” value ([3]; up to 60 μM) of the same compound?
Answer: did not show any anthelmintic activity

Question: And the “anthelmintic effect against adult H. contortus” value ([4]; up to 60 μM, data not shown)?
Answer: did not show any anthelmintic activity

Question: For “Hydrazinecarbothioamide, N,N-dipropyl- 2-(2-pyridinemethylene)-, (N,N,S)-copper(II) chloride complex, (SP-4-3)- [NSC-641296]”, which IC50 ([1]; read-out: HcPMT1 Activity inhibition IC50, HcPMT1 alone, 95 μM SAM, 160 μM phosphoethanolamine) is on record?
Answer: 8.3 ± 1.1 µM

Question: What about the “concentration with highest inhibitory effect on HcPMT1 and HcPMT2 activity” value [2] of the same compound?
Answer: 8 µM

Question: And the IC50 [2]?
Answer: 5.1 ± 1.8 µM

Question: And the “concentration from which significant decrease in very motile larvae was observed” value ([3]; 36 h, P < 0.05)?
Answer: 4 µM

Question: And the “cytotoxic IC50 relative to anthelmintic IC50 against larvae” value ([3]; MonoMac6 IC50 vs larvae IC50)?
Answer: 2 fold

Question: And the “percentage of sluggishly motile larvae relative to very motile” value ([3]; above 4 μM, 36 h)?
Answer: at least 2.7 fold

Question: What about the “percentage of immotile worms relative to very motile worms” value ([3]; at 22 μM, larvae, 36 h) of the same compound?
Answer: 4 fold

Question: What about the “percentage of sluggishly motile worms relative to very motile” value ([3]; from 14 μM and above, larvae, 36 h) of the same compound?
Answer: at least 3 fold

Question: And the “cytotoxic IC50 relative to anthelmintic IC50 against adult worms” value ([4]; MonoMac6 IC50 vs adult worm IC50)?
Answer: 4 fold

Question: What about the “percentage of immotile worms relative to motile worms” value ([4]; at 8 μM and above, adult worms, 36 h) of the same compound?
Answer: at least 2 fold

Question: And the “change in number of motile adult worms” value ([4]; at 8 μM, 36 h)?
Answer: decrease by half

Question: What about the IC50 [7] of the same compound?
Answer: 29 ± 2.1 µM
